According to ChEMBL document CHEMBL3525910, “Pharmacokinetics of oral D-serine in D-amino acid oxidase knockout mice” (Drug Metab Dispos, 2012):

Tests used:
Format in all cases: ADME, organism-based
[1] = AUC (0 to infinity) in wild-type mouse at 30 mg/kg, po; parameters: time infinity, dose 30 mg/kg, route oral; conditions: plasma
Procedure, shortened: (§1)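 Mice (wild-type 129SvEv or DAAO knockout; n = 3–6 per time point, n = 2 at 120 and 240 min for the group also given CBIO 30 mg/kg in 10% DMSO/0.9% saline) dosed orally, 10 ml/kg, with D-serine 30 mg/kg. Cardiac-puncture blood taken at 30, 60, 120, 240 min into heparin tubes and spun to plasma. Methanol extraction, derivatization, then HPLC fluorescence (ex 344/em 443 nm). Parameters from noncompartmental analysis.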

[2] = Tmax in wild-type mouse at 30 mg/kg, po in presence of CBIO; parameters: dose 30 mg/kg, route oral; conditions: in vivo; procedure, shortened: as §1
[3] = Elimination half life in wild-type mouse at 30 mg/kg, po; parameters: dose 30 mg/kg, route oral; conditions: in vivo, read-out: beta t1/2 (converted); procedure, shortened: as §1
[4] = Elimination half life in DAAO knockout mouse at 30 mg/kg, po; parameters: dose 30 mg/kg, route oral; conditions: in vivo, read-out: beta t1/2
Procedure, shortened: (§2)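 DAAO knockout mice were dosed orally (10 ml/kg) with D-serine 30 mg/kg, n = 3–6 per time point, and plasma was taken at 30–240 min. D-serine was measured by methanol extraction, derivatization and reversed-phase HPLC with fluorescence detection. Cmax and Tmax are observed values. t½ = 0.693/λz with uniform weighting. AUClast is by the log-linear trapezoidal rule, with variance by Bailer's method.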

[5] = AUC (0 to infinity) in wild-type mouse at 30 mg/kg, po in presence of CBIO; parameters: time infinity, dose 30 mg/kg, route oral; conditions: plasma; procedure, shortened: as §1
[6] = Cmax in wild-type mouse at 30 mg/kg, po in presence of CBIO; parameters: dose 30 mg/kg, route oral; conditions: in vivo; procedure, shortened: as §1
[7] = AUC (0 to last) in wild-type mouse at 30 mg/kg, po; parameters: time 0 - last, dose 30 mg/kg, route oral; conditions: plasma; procedure, shortened: as §1
Cortex [8] = assay: Drug uptake in DAAO knockout mouse cortex at 30 mg/kg, po after 1 hr; parameters: dose 30 mg/kg, route oral; conditions: in vivo
Procedure, shortened: (§3)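 Wild-type or DAAO knockout mice were given D-serine 30 mg/kg orally. At 1 h, cerebellum and frontal cortex were excised, weighed and frozen at −80°C. Tissue was homogenized and sonicated in 20 volumes (w/v) methanol and spun at 50,000g for 15 min at 4°C. The supernatant was dried, derivatized for 2 min at room temperature, and D-serine was quantified by C18 HPLC with fluorescence detection.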

[9] = AUC (0 to last) in DAAO knockout mouse at 30 mg/kg, po; parameters: time 0 - last, dose 30 mg/kg, route oral; conditions: plasma; procedure, shortened: as §2
[10] = Tmax in wild-type mouse at 30 mg/kg, po; parameters: dose 30 mg/kg, route oral; conditions: in vivo; procedure, shortened: as §1
[11] = Tmax in DAAO knockout mouse at 30 mg/kg, po; parameters: dose 30 mg/kg, route oral; conditions: in vivo; procedure, shortened: as §1
Cerebellum [12] = assay: Drug uptake in wild-type mouse cerebellum at 30 mg/kg, po after 1 hr; parameters: dose 30 mg/kg, route oral; conditions: in vivo; procedure, shortened: as §3
[13] = Elimination half life in wild-type mouse at 30 mg/kg, po in presence of CBIO; parameters: dose 30 mg/kg, route oral; conditions: in vivo, read-out: beta t1/2 (converted); procedure, shortened: as §1
[14] = Cmax in DAAO knockout mouse at 30 mg/kg, po; parameters: dose 30 mg/kg, route oral; conditions: in vivo; procedure, shortened: as §1
Cerebellum [15] = assay: Drug uptake in DAAO knockout mouse cerebellum at 30 mg/kg, po after 1 hr; parameters: dose 30 mg/kg, route oral; conditions: in vivo; procedure, shortened: as §3
Cortex [16] = assay: Drug uptake in wild-type mouse cortex at 30 mg/kg, po after 1 hr; parameters: dose 30 mg/kg, route oral; conditions: in vivo; procedure, shortened: as §3
[17] = AUC (0 to last) in wild-type mouse at 30 mg/kg, po in presence of CBIO; parameters: time 0 - last, dose 30 mg/kg, route oral; conditions: plasma; procedure, shortened: as §1
[18] = Cmax in wild-type mouse at 30 mg/kg, po; parameters: dose 30 mg/kg, route oral; conditions: in vivo; procedure, shortened: as §1

Compound: N[C@H](CO)C(=O)O [(D)-SERINE]
- AUC(0-inf) [1]: 46000 ng·h/mL
- Tmax [2]: 1 h
- half-life [3]: 72 min
- half-life [4]: > 600 min
- AUC(0-inf) [5]: 80900 ng·h/mL
- Cmax [6]: 24300 ng/mL
- AUC(0-t) [7]: 40600 ng·h/mL
- Drug uptake (Cortex [8]): Active
- AUC(0-t) [9]: 95800 ng·h/mL
- Tmax [10]: 42 min
- Tmax [11]: 2.7 h
- Drug uptake (Cerebellum [12]): Not Active
- half-life [13]: 90 min
- Cmax [14]: 27800 ng/mL
- Drug uptake (Cerebellum [15]): Active
- Drug uptake (Cortex [16]): Active
- AUC(0-t) [17]: 65800 ng·h/mL
- Cmax [18]: 19600 ng/mL
